bCat nuc transl: alters nuclear translocation of beta-catenin in HeLa cells; immunofluorescence imaging; nuclear translocation activity, % at 5 µM; 190,000 compounds, 0.3% hits;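 active = nuclear translocation activity above 50% at 5 µM, with a well cell count of 50 or more; inconclusive = wells under 50 cells across six images, flagged as toxic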;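 also: per-cell ratio of nuclear to cytoplasmic median beta-catenin stain intensity; plate controls were DMSO negative control for no effect and GSK-3 inhibitor IX positive control for full effect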
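System: Human HeLa cells, endogenous beta-catenin | Compound dosing: 5 µM primary, 0.02–20 µM confirmation | Timing: 24 h compound exposure at 37°C, 5% CO2 | Measured by: Fluorescence imaging of beta-catenin antibody stain plus DAPI | Read-out basis: % activation of per-cell nuclear versus cytoplasmic median beta-catenin signal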
MT stabilize HCS: microtubule stabilization, imaging screen; HeLa tubulin immunostaining HCS, 24 h; share of cells brighter than vehicle mean+2SD; % tubulin-high responders, % at 10 µM; 200,000 compounds, 0.83% hits; AID 2205;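 active = plate Z-score above 3 for both tubulin-high and condensed-nucleus cell shares, with cell loss under 80%, at 10 µM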;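 also: anti alpha tubulin signal scored within the nucleus-defined area of each cell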
Dynein transport: dynein cargo transport inhibition. 3617.4 mouse cells, GR-EGFP nuclear translocation imaging; test concentration mostly 20 µM; stimulated with dexamethasone, 1 µM; hits give low values. z-score, hits read low. 220,000 compounds, 0.47% hits;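 active = plate z-score of nuclear minus cytoplasmic receptor signal below a set negative limit, without overly bright fluorescence or cell loss, cut at about -3.5 in these data, passing the limit was not always enough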;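 also: z-score of nuclear minus cytoplasmic ring GR-EGFP intensity difference per well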
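Buffer or medium: Induction medium lacking tetracycline, stripped serum | Also added: Dexamethasone agonist, 1.0 µM final, for 30 min | Timing: 48 h induction, 1 h compound, 30 min dex at 37 °C | Detection: Formaldehyde fixation, Hoechst nuclear stain, 10x automated fluorescence imaging | Measure: Nuclear versus cytoplasmic GR-EGFP signal, averaged per well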
HSV replic up: HSV replication enhancement; 220,000 compounds, 0.005% hits; maximum fold increase; HSV replication augmentation in cells, fold increase; AID 1956; in the data active = maximum fold increase above about 1.5; inconclusive = no clear call, values can overlap the other calls; tested in PC3 cells
L major viab: inhibitors of Leishmania major promastigote growth; AID 1063; Leishmania major promastigotes, resazurin fluorescence viability; inhibition, % at 10 µM; 200,000 compounds, 9% hits; in the data active = inhibition above about 50%;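 also: promastigotes grown with compound for 44 hours at 28 °C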
* marks the source's active call; other numbers are inactive results; i = inactive; ? = inconclusive; / = not tested or not shown. This is a sample that favours compounds with a hit; in the whole collection about 8.9% have one here.

SMILES | bCat nuc transl | MT stabilize HCS | Dynein transport | HSV replic up | L major viab
Cn1c(/C(C#N)=C(\O)CN2CCN(Cc3ccccc3)CC2)nc2ccccc21 | -4.8 | 6.2 | -0.488 | i | -2.6
CCN1CCN(C(=O)CN(c2cccc(Br)c2)S(=O)(=O)c2ccccc2)CC1 | 1.0 | 3.7 | 2.71 | i | 98.5*
Cc1ccccc1NC(=O)c1ccc(-c2ccc(Cl)cc2Cl)o1 | / | 1.9 | -0.378 | i | 39.0
CCCn1nc([N+](=O)[O-])c(C(C#N)c2nc3ccccc3o2)c(Cl)c1=O (centres undefined) | 0.9 | 3.5 | 0.0585 | i | -6.1
CCCCN(C)S(=O)(=O)c1ccc(C(=O)N(CCN(C)C)c2nc3ccc(C)cc3s2)cc1 | -5.2 | 3.4 | -0.357 | i | 7.3
CCC(C)NCCCCOc1cc(C)cc(C(C)C)c1 (centres undefined) | -3.2 | 2.5 | -0.61 | i | 90.9*
CCOC(=O)C1(CCCc2ccccc2)CCN(C(=O)Cc2nonc2C)CC1 | -1.3 | 3.6 | 0.214 | i | 21.4
CC(=O)C(Cc1ccc(Cl)nc1)Cc1ccc(Cl)nc1 | -3.5 | 1.7 | -1.16 | i | -0.3
COc1ccc(N2CCN(C(CNC(=O)C(=O)NCCc3c[nH]c4ccccc34)c3ccco3)CC2)cc1 (centres undefined) | 1.2 | 2.7 | -0.478 | i | 65.5*
Cc1ccc(-c2cc(C(F)F)n3ncc(C(=O)N4CCN(c5ccccn5)CC4)c3n2)cc1 | 1.1 | 2.5 | -0.717 | i | 100.2*
CCOC(=O)C1=C(O)C(=O)N(c2ccc(S(N)(=O)=O)cc2)C1c1cccc([N+](=O)[O-])c1 (centres undefined) | 1.9 | / | 0.538 | i | /
Nc1nc(-c2ccccc2)c(-c2ccccc2)o1 | -4.6 | / | 0.0276 | i | /
COc1ccc(CNc2cc(NCCCO)c([N+](=O)[O-])c3nonc23)cc1 | -0.7 | 1.7 | -0.583 | i | 66.7*
CCn1nc2cc(C(=O)NCC34CC5CC(CC(C5)C3)C4)ccc2c1OC | -1.5 | 4.7 | 1.04 | i | 51.1*
COc1cc(/C=N/NC(=O)c2ccoc2C)cc(OC)c1O | 0.8 | 3.8 | -0.44 | i | 47.3
Cc1cccc(-c2noc(-c3c(C)noc3C)n2)c1 | -5.2 | / | -0.331 | i | /
CCC(C)C1C(C#N)=C(N)Oc2n[nH]c(C)c21 (centres undefined) | -5.2 | 4.9 | -1.2 | i | 67.0*
CCN(C(=O)COC(=O)c1cccnc1SC)C1CCS(=O)(=O)C1 (centres undefined) | 0.3 | 5.2 | -0.509 | i | -7.3
Nc1ccc(C(=O)C(=O)c2ccc(N)cc2)cc1 | -0.7 | / | -0.445 | i | /
COc1cc(C(=O)NCc2ccc3c(c2)OCO3)ccc1OCc1c(C)noc1C | -1.8 | 5.1 | 1.05 | i | 3.6
Cc1cc(C)cc(NC(=O)CN2CCN(c3ncccn3)CC2)c1 | / | 1.3 | -0.463 | i | 1.3
CCCNC(=O)CN(C)S(=O)(=O)c1ccc(F)cc1 | -1.5 | 2.0 | 0.699 | i | 63.8*
CCOc1ccc(CNC(=O)c2ccc(Sc3ccc(C)cc3)c(NC(C)=O)c2)cc1 | -3.0 | 3.3 | 2.09 | i | 93.5*
Cc1ccc(N/N=C/c2cccnc2)cc1 | 2.6 | 3.5 | -0.943 | i | 75.7*
Cc1c(N/N=C(\C#N)C(=O)c2ccc(Cl)cc2)c(=O)n(-c2ccccc2)n1C | 1.4 | 1.3 | -0.308 | i | -12.6
SMILES | bCat nuc transl | MT stabilize HCS | Dynein transport | HSV replic up | L major viab
CCc1ccc(C(=O)COC(=O)CNC(=O)c2ccc(N3C(=O)c4ccccc4C3=O)cc2)cc1 | -1.7 | 2.2 | -0.408 | i | -4.9
COc1ccc(C(=O)NN=C(Cc2ccccc2)Cc2ccccc2)cc1OC | / | 2.1 | -0.386 | i | 51.0*
O=C(NN1CCN(Cc2ccccc2Cl)CC1)c1ccc(Cl)cc1 | -0.1 | 2.4 | -0.731 | i | 15.9
CC1(C)CC(n2c(NCCO)nc3c(c2=O)C2(CCCC2)Cc2ccccc2-3)CCO1 (centres undefined) | 0.4 | 1.5 | 0.491 | i | 99.8*
O=C1CC(/C=C/c2ccccc2)=Nc2ccccc2N1 | 1.4 | 2.6 | -1.18 | i | 83.7*
CNc1nc(N)c(C(=O)C23CC4CC(CC(C4)C2)C3)s1 | 0.4 | 5.5 | -0.379 | i | 100.3*
CCOC(=O)c1cnc2ccccc2c1NCCc1ccc(OC)c(OC)c1 | 1.7 | 2.3 | -0.0765 | i | 23.5
COc1ccnc(CSC(N)=Nc2ccccc2C(F)(F)F)c1 | 3.6 | 5.4 | -0.242 | i | 2.9
COc1cccc(/C=N/n2c(N)nc3ccccc32)c1OC | -2.3 | 2.7 | -0.9 | i | 59.1*
CC(C)CC(=O)Nc1cc2nn(-c3ccccc3)nc2cc1Cl | -0.5 | 1.4 | 1.32 | i | -7.2
Cc1cccc(-n2c(=S)[nH]c3c(oc4ccccc43)c2=O)c1 | -2.9 | 3.0 | 0.681 | i | 58.1*
Cc1cccn2c(=O)c3cc(C#N)c(=NC(=O)c4ccncc4)n(CCCOC(C)C)c3nc12 | -4.3 | 2.4 | -0.718 | i | 61.1*
C=CCCCCCCCCc1nc(=S)[nH][nH]1 | -8.3 | 1.0 | -0.839 | i | 52.8*
O=[N+]([O-])c1cc(/C=N/N/C(=N/c2ccccn2)c2ccccn2)ccc1O | -2.2 | 1.7 | 0.0113 | i | 51.6*
Cn1c(=O)cc(SCC(=O)Nc2cccnc2)c2ccccc21 | -1.4 | 4.4 | 0.761 | i | 0.1
O=S(=O)(c1ccccc1)N1CCN=C1SCc1ccc(Cl)c(Cl)c1 | -0.2 | 7.0 | -0.171 | i | 50.6*
COCCN1CCC(CNCc2cn(-c3cc(C)ccc3C)nc2-c2ccccc2)C1 (centres undefined) | 2.4 | / | -0.356 | i | 100.3*
CN(CC(N)=O)S(=O)(=O)c1ccc(F)cc1 | -5.6 | 1.9 | -0.241 | i | -3.7
CC1(C)CC(=O)c2cc(OCC(=O)NCCCN3CCN(c4ccccc4F)CC3)ccc2O1 | -0.5 | 2.5 | 0.388 | i | 0.9
CCn1c(=O)cc(SCC(=O)N2CCOCC2)c2ccccc21 | -0.7 | 4.1 | 3.36 | i | -2.3
CCOC(=O)N/N=C(C)/C=C/c1ccccc1 | -0.9 | 2.0 | -0.15 | i | -1.8
Cc1cccc(/C=N\NC(=O)c2ccc(Cl)cc2)c1O | -1.3 | 2.0 | 1.09 | i | 72.4*
O=C(N/N=C/c1ccc(O)c(O)c1)c1cccc(S(=O)(=O)N2CCCCC2)c1 | -1.8 | 3.6 | -0.0469 | i | 10.4
CSc1ccc(CN2CCCC(CNC(=O)c3ccc(F)cc3)C2)cc1 (centres undefined) | -1.3 | 1.2 | 0.286 | i | 84.1*
CC(C)CNC(=O)C1CCN(c2ccc(S(=O)(=O)N3CCOCC3)cc2)CC1 | -2.0 | 4.6 | -0.447 | i | 0.9
CCOC(=O)C1(Cc2cccc(F)c2)CCN(Cc2cn(CC)nc2C)CC1 | 1.0 | 1.5 | -0.0986 | i | 70.9*
Cn1cccc1/C=C1\Cc2ccccc2C1=O | / | 3.1 | -0.17 | i | -1.6
O=C(c1cc2ccccc2o1)N1CCC(N2CCC(C(=O)N3CCCC3)CC2)CC1 | 1.2 | 4.4 | 1.83 | i | 50.0*
CN(C)S(=O)(=O)c1ccc(C(=O)Nc2nnc(-c3ccc4c(c3)CCCC4)o2)cc1 | 6.2 | 3.0 | 0.292 | i | 98.5*

High-throughput results deposited in PubChem BioAssay by several laboratories.
